This is a sample that favours compounds with a hit; in the whole collection about 2.3% have one here.
PLC-gamma1 inh: blocks human PLC-gamma1 enzyme activity | P19174 | purified PLC-gamma1, fluorogenic substrate, fluorescence | inhibition, % at 12.2 µM | 370,000 compounds, 0.84% hits | AID 720700
ADAM10 inh: inhibits human ADAM10; O14672; recombinant ADAM10, EDANS/DABCYL FRET peptide cleavage, 3 h; inhibition, % at 7 µM; 370,000 compounds, 0.62% hits; AID 720582;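 active = inhibition above a per-campaign cutoff equal to the mean of compounds falling between control-based bounds plus 3 SD, cut at about 20% in these data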
ADAM17 inh: ADAM17 inhibition, QFRET primary screen. P78536. recombinant ADAM17, EDANS/DABCYL FRET peptide cleavage. inhibition, % at 6.95 µM. 370,000 compounds, 0.83% hits;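 active = inhibition above the mean of compounds lying between control limits plus 3 SD, set per campaign, cut at about 8.5% in these data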
Tb MetRS inh: Trypanosoma brucei MetRS inhibition | purified T. brucei MetRS, ATP depletion, Kinase-Glo luminescence | inhibition, % at 11.9 µM | 360,000 compounds, 0.4% hits | AID 624268;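 active = inhibition above a per-plate cutoff of the control wells' mean inhibition plus 3 SD, cut at about 5.5% in these data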
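System: purified T. brucei MetRS enzyme / Detection: Kinase-Glo luciferase luminescence reporting remaining unconsumed ATP / Medium: HEPES buffer with MgCl2, KCl, DTT, spermine, BSA, pyrophosphatase / Replication: singlicate, one well per compound / Evaluation: percent inhibition relative to median high and low control wells / Schedule: 2 h aminoacylation at 25 °C after 15 min preincubation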
PLCb3 inh: inhibitors of human phospholipase C beta3. Purified PLC-beta3, fluorogenic substrate, fluorescence. inhibition, % at 12.2 µM. 370,000 compounds, 0.18% hits; in the data active = inhibition above about 11%
ADAM10 counter: ADAM10 inhibition, counter-screen for ADAM17 exosite hits. 2,900 compounds, 47% hits. recombinant ADAM10, EDANS/DABCYL FRET peptide cleavage, 3 h. shares compounds with ADAM17 inh. inhibition, % at 6.95 µM;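 active = mean inhibition over the triplicate runs exceeds the activity threshold set in the earlier primary screen, cut at about 20% in these data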
ADAM17 confirm: confirmation of inhibitors of human ADAM17 | shares compounds with ADAM17 inh | recombinant ADAM17, EDANS/DABCYL QFRET peptide cleavage | inhibition, % at 6.95 µM | 2,900 compounds, 65% hits | AID 743257;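 active = mean inhibition across replicates above the hit cutoff set in the primary screen, cut at about 8.5% in these data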
PLCg1 ctr: inhibits human PLC-gamma1 in PLC-beta3 counter-screen. inhibition, % at 12.3 µM. shares compounds with PLC-gamma1 inh. purified PLC-gamma1, fluorogenic substrate, fluorescence. AID 743258. 3,300 compounds, 3.1% hits
PLCbeta3 conf: human PLC-beta3 inhibition, confirmation | shares compounds with PLC-gamma1 inh | inhibition, % at 12.3 µM | AID 743261 | 3,300 compounds, 1% hits | purified PLC-beta3, fluorogenic substrate fluorescence; in the data active = inhibition above about 11%
Of the large screens only hits and unclear results are named; the others gave an inactive call (follow-up assays come after a bar, where shown). Rule as the data show it, unless noted: active = inhibition above about 9.5%; inactive = the rest.

CC(C)c1ccc(-n2c(O)c(C=NC(CCS(C)=O)C(=O)O)c(=O)[nH]c2=S)cc1 (stereo unspecified)	ADAM17 inh 9.2 | ADAM10 counter inactive | ADAM17 confirm inactive
COC(=O)C1=C[C@H]([C@@H](C)[C@H](OC)c2ccccc2Br)[C@@H]2[C@H]1c1ccccc1N2C	none (no result: Tb MetRS inh)
C=C1C(=O)C(C)=C2C(=O)N3Cc4[nH]c5ccccc5c4CC3(C(=O)OC)C12 (stereo unspecified)	none (no result: Tb MetRS inh)
O=P(O)(O)C12CC3CC(CC(C3)C1)C2	PLC-gamma1 inh 12.8 | PLCg1 ctr inactive | PLCbeta3 conf inactive
CCn1ccnc1CN1CCCC(C(=O)c2cccc(C(F)(F)F)c2)C1 (stereo unspecified)	PLC-gamma1 inh 11 | PLCg1 ctr inactive | PLCbeta3 conf inactive
COc1ccc(CC(=O)N(CCN(C)C)CC2CCCN(Cc3ccccc3F)C2)cc1 (stereo unspecified)	PLC-gamma1 inh 13 | PLCg1 ctr inactive | PLCbeta3 conf inactive
Cc1cccc(N2C(=O)/C(=C/c3ccc(CN(CCC#N)S(C)(=O)=O)o3)C(=O)NC2=S)c1	ADAM17 inh 9.1 | ADAM10 counter inactive | ADAM17 confirm inactive
C=C1[C@@H](C)C2[C@H](Cc3ccccc3)NC(=O)[C@]23[C@H](OC(C)=O)/C=C/[C@@](C)(O)C(=O)[C@@H](C)C/C=C/[C@H]3[C@@H]1O (stereo partly specified)	none (no result: Tb MetRS inh)
CN1C[C@H](O)[C@H]2C[C@@H]1c1ccccc1O2	none (no result: Tb MetRS inh)
COC(=O)C1=C(c2ccc(F)cc2OCc2ccccc2)C[C@@H]2CC[C@H]1N2C(=O)NCc1ccc(F)cc1	none
COC(=O)C1=C(c2ccc(F)cc2OCc2ccccc2)C[C@@H]2CC[C@H]1N2C(=O)NCc1ccc([N+](=O)[O-])cc1	ADAM17 inh 9.0 | ADAM10 counter 30.2 | ADAM17 confirm 19.5
N#CCC[C@@H]1CC[C@]2(CCCN(Cc3ccccn3)C2)O1	none (no result: Tb MetRS inh)
Cc1ccccc1NC(=O)NCCN1CC1	none
CC(c1ccccc1)n1cncc1C(=O)O (stereo unspecified)	PLC-gamma1 inh 10.9, ADAM17 inh 9.4 | ADAM10 counter inactive | ADAM17 confirm 10.8 | PLCg1 ctr inactive | PLCbeta3 conf inactive
CSCCC(c1nnnn1Cc1ccccc1)N1CCC2(CC1)C(=O)NCN2c1ccccc1 (stereo unspecified)	PLC-gamma1 inh 11.1, ADAM17 inh 10.9 | ADAM10 counter inactive | ADAM17 confirm inactive | PLCg1 ctr inactive | PLCbeta3 conf inactive
C[N+]1=C(N)NC2=C3CCCCC3ONC2C1 (stereo unspecified)	none (no result: Tb MetRS inh)
Cc1cc(O)c2c(c1)OC(C)(C)C1=C2CC(C)CC1 (stereo unspecified)	ADAM17 inh 12.1 | ADAM10 counter 30.4 | ADAM17 confirm 14.1
COc1ccc([C@@H]2C[C@H]3[C@@H](CN2)CON3C)cc1	none (no result: Tb MetRS inh)
CSCCC(c1nnnn1C1CCCC1)N1CCC(n2c(=O)[nH]c3ccccc32)CC1 (stereo unspecified)	PLC-gamma1 inh 10.1, ADAM17 inh 9.2 | ADAM10 counter inactive | ADAM17 confirm 10.7 | PLCg1 ctr inactive | PLCbeta3 conf inactive
CC(C)=CCc1c(O)cc2c(c1O)C(=O)CC(c1ccc(O)cc1)O2 (stereo unspecified)	ADAM17 inh 9.3 | ADAM10 counter 37.2 | ADAM17 confirm 19.8
COc1ccc(CCNCc2c(OC)ccc3ccccc23)cc1	PLC-gamma1 inh 9.6 | PLCg1 ctr 36.7 | PLCbeta3 conf inactive
CN(C)CC(C(=O)Cc1ccccc1)c1ccccc1 (stereo unspecified)	none
CCC(=NCc1cccnc1)c1c(O)n(C2CCCCC2)c(=O)[nH]c1=O	none
O=C(c1cc2c(s1)CCCCCC2)N1CCC2(CC1)OCCO2	ADAM17 inh 8.7 | ADAM10 counter inactive | ADAM17 confirm 11.7

Source: PubChem BioAssay (The Scripps Research Institute Molecular Screening Center)
